Screening data as filed in PubChem.
The list is not random: actives were taken first. Their share in the collection is about 3.5%.
DENV2 CPE: inhibitors of DENV2 cytopathic effect. actives 1.7% (n = 350,000). DENV2-infected cells, cytopathic effect rescue, plate reader. CPE inhibition, % at 9.99 µM; in the data active = CPE inhibition above about 20%, passing the limit was not always enough; inconclusive = no clear call, values can overlap the other calls; tested in BHK-21 cells
PGC1a acetyl inh: lowers PGC1a acetylation signal in U2OS cells. inhibition, % at 15.6 µM. AlphaScreen anti-acetyl-lysine; with virally co-expressed GCN5 acetyltransferase. actives 0.17% (n = 350,000). AID 651687;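 active = every replicate shows inhibition of at least 40%; inconclusive = mean inhibition at least 40% but some replicate below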
Env fusion inh: HIV envelope-mediated fusion inhibition; HeLa-JRFL Env/CEM21 cell fusion, luciferase; inhibition, % at 12.3 µM; actives 1.1% (n = 360,000); AID 651610;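 active = mean replicate inhibition score of at least 50 and every replicate individually at or above 50; inconclusive = only one of the two criteria met; inactive = mean below 50 and not all replicates reaching 50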
Ecoli rRNA inh: inhibitors of bacterial rRNA selective over humanized ribosomes; E. coli WT GFP vs humanized-ribosome RFP mutants, fluorescence, 24 h; active compounds read low; DMSO median 0, no signal -100; GFP signal change (wild-type ribosome), % (concentration not given with the values); actives 1.6% (n = 350,000); AID 720706;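 active = significant combined selectivity score with lowered wild-type GFP, culture density cut under 30%, mutant RFP and density less affected; inactive = any of these conditions unmet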
FN deposition inh: fibronectin deposition inhibition; AH1F fibroblasts, Alexa488-fibronectin deposition fluorescence, overnight; inhibition, % at 12.6 µM; actives 0.086% (n = 350,000); AID 743247;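 active = mean inhibition across replicates of 30% or more, regardless of how many single replicates reach that level; inconclusive = mean under 30% yet at least half of replicates reach 30%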
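Material: AH1F fibroblast monolayer depositing Alexa488-labelled fibronectin into matrix / Amount: 10000 AH1F cells per well / Signal: fluorescence 485/525 nm / Medium: DMEM, 2% serum / Compound: single dose, pinned / Incubation: 1 h cell adhesion before compound, then overnight fibronectin incubation / Reagent: Alexa488-FN, 24 nM final / Read-out: inhibition of fibronectin deposition signal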
PglD inh: PglD (C. jejuni) enzyme inhibition. purified PglD enzyme, DTNB colorimetric CoA detection. actives 0.098% (n = 360,000). inhibition, % at 12.5 µM. AID 602405; in the data active = inhibition above about 16%, passing the limit was not always enough; inconclusive = no clear call, values can overlap the other calls
Large screens that a line does not name were inactive; [ ] = dose if it differs, or a comment.

Cc1cccc(C(=O)Oc2ccccc2C2C[C@]3(C)CC(=O)NC3N2C(=O)c2cccc(C)c2)c1 (stereo not given in full)	Env fusion inh 48 (no result: DENV2 CPE, Ecoli rRNA inh)
C[C@@H]1CCCCO[C@@H](CN(C)C(=O)C2CCCCC2)[C@H](C)CN([C@@H](C)CO)C(=O)c2cc(NS(=O)(=O)c3ccc(F)cc3)ccc2O1	none
Cc1ccc(OCc2nnc(SCc3cc(=O)[nH]c4ccccc34)n2-c2ccccc2)cc1	DENV2 CPE 60 (no result: PGC1a acetyl inh, PglD inh)
COc1ccc(NC(=O)N(C)C[C@H]2OCCCC[C@H](C)Oc3ccc(NS(C)(=O)=O)cc3C(=O)N([C@@H](C)CO)C[C@H]2C)cc1	none (no result: FN deposition inh)
COc1ccc(CCC(C)NCc2ccc(F)cc2)cc1 (stereo not given)	DENV2 CPE 33, Env fusion inh inconclusive (no result: PGC1a acetyl inh)
CN(Cc1ccc(F)cc1)Cc1nc(-c2ccccc2)no1	none
COC(=O)c1c(-c2ccc(SC)cc2)sc2ccc(OC)cc12	none (no result: PGC1a acetyl inh)
COc1ccc(S(=O)(=O)Nc2ccc3c(c2)C(=O)N([C@@H](C)CO)C[C@H](C)[C@H](CN(C)S(=O)(=O)c2ccc(C)cc2)OCCCC[C@H](C)O3)cc1	none
O=C(C1CCCCC1)N1CC(=O)N2[C@H](C1)[C@@H](c1ccc(Br)cc1)[C@@H]2CO	none (no result: Env fusion inh, PglD inh)
O=C(CN1CCN(Cc2ccccc2)CC1)NNC(=O)c1ccccc1	DENV2 CPE 26 (no result: Env fusion inh)
COc1cccc(S(=O)(=O)N[C@H]2C=C[C@@H](CC(=O)NCc3ccncc3)O[C@@H]2CO)c1	none
C[C@@H]1CCCCO[C@@H](CN(C)Cc2ccc(C(F)(F)F)cc2)[C@@H](C)CN([C@@H](C)CO)C(=O)c2cc(NC(=O)NC3CCCCC3)ccc2O1	none (no result: FN deposition inh)
CC(=O)c1ccc(OCc2cc(C(=O)N3CCC(c4ccncc4)CC3)no2)cc1	none (no result: PGC1a acetyl inh)
O=C(O)CSc1cc(NS(=O)(=O)c2cccc([N+](=O)[O-])c2)c2ccccc2c1O	Ecoli rRNA inh -34
O=C(Nc1ccc(-c2nc3ccccc3o2)cc1)c1cc(-n2cnnc2)ccc1Cl	Env fusion inh 58 (no result: DENV2 CPE, Ecoli rRNA inh)
C[C@@H]1CN([C@H](C)CO)C(=O)c2cc(C#CC(C)(C)O)cnc2O[C@@H]1CN(C)C(=O)CN(C)C	none (no result: FN deposition inh)
OC(c1ccccc1)(c1nc(-c2cc3ccccc3o2)cs1)C(F)(F)F (stereo not given)	Ecoli rRNA inh -38
O=C(C[C@H]1CC[C@H]2NC[C@H](O)COC[C@@H]2O1)NCc1ccc(Oc2ccccc2)cc1	none
C[C@@H]1CN([C@@H](C)CO)C(=O)c2cc(NC(=O)NC3CCCCC3)ccc2O[C@@H](C)CCCCO[C@@H]1CN(C)C(=O)NC1CCCCC1	none
CC1Sc2ccc(C(=O)Nc3ccc(S(=O)(=O)N(C)C)cc3)cc2NC1=O (stereo not given)	none
CCc1ccc(S(=O)(=O)/N=C2\C=C(Nc3ccc(C(=O)O)cc3)C(=O)c3ccccc32)cc1	Env fusion inh 73 (no result: PGC1a acetyl inh)
Cc1cccc(/C=c2\s/c(=C\C(=O)C(C)(C)C)[nH]c2=O)c1	none (no result: DENV2 CPE, Env fusion inh, Ecoli rRNA inh, FN deposition inh, PglD inh)
COC(=O)[C@H](Cc1ccc(O)cc1)NC(=O)Cn1cnc(C(=O)Nc2ccc(C)c(C)c2)n1	none (no result: Env fusion inh)
CN(C(=O)COC(=O)CSc1ccc([N+](=O)[O-])cc1)c1ccccc1	DENV2 CPE 36 (no result: Env fusion inh, FN deposition inh)
Cc1cc(C(=O)N/N=C/c2cc(Br)cc(Br)c2OC(=O)c2cccc(F)c2)n[nH]1	Ecoli rRNA inh -31 (no result: PglD inh)
CC(C)CN1C(=O)CN(S(C)(=O)=O)CC1(C)C(=O)NC(C)C (stereo not given)	DENV2 CPE 27.4 (no result: PGC1a acetyl inh, Ecoli rRNA inh, PglD inh)
CO[C@H]1CN(C)C(=O)c2cc(NC(=O)C3CC3)ccc2OC[C@@H](C)N(Cc2cc(F)ccc2F)C[C@@H]1C	none (no result: Env fusion inh)
N#Cc1ccc(-c2ccc3c(c2)[C@@H]2[C@@H](CCN2S(=O)(=O)c2cccc(F)c2)[C@H](CO)N3)cc1	DENV2 CPE 34, FN deposition inh 31 (no result: Env fusion inh)
COc1ccc(CN(C)C[C@H]2OCCCC[C@@H](C)Oc3ccc(NC(=O)CCC(F)(F)F)cc3C(=O)N([C@H](C)CO)C[C@@H]2C)cc1	none (no result: FN deposition inh)
O=C(O)c1cccc2c1-c1ccccc1/C2=N\Nc1ccccc1	Ecoli rRNA inh -39.5
O=C(C[C@H]1CC[C@H]2[C@@H](COC[C@@H](O)CN2CC2CCCCC2)O1)NCC1CC1	DENV2 CPE 27 (no result: Env fusion inh)
Cc1ccc(S(=O)(=O)Oc2ccccc2/C=N/O)cc1	none (no result: DENV2 CPE)
O=C(Cc1cccs1)N(Cc1cccs1)C1(C(=O)NC2CCCCC2)CCCCC1	Env fusion inh 79 (no result: DENV2 CPE, Ecoli rRNA inh)
COc1ccccc1-c1cnc2c(c1)C(=O)N([C@@H](C)CO)C[C@H](C)[C@H](CN(C)Cc1ccc(F)cc1)O2	none
CCN1C(Nc2ccccc2)=NC[C@@H]1CC(C)C	DENV2 CPE 22
COc1ccc(CNC(=O)Cn2nc(C(F)(F)F)c(Br)c2C)cc1	none (no result: PGC1a acetyl inh)
O=C(C[C@@H]1C=C[C@@H](NC(=O)CC2CC2)[C@H](CO)O1)NCc1ccc(Cl)cc1	Env fusion inh 55[16.7 µM] (no result: FN deposition inh)
C/C=C/c1cnc2c(c1)C(=O)N([C@H](C)CO)C[C@@H](C)[C@@H](CN(C)Cc1ccc3c(c1)OCO3)O2	none (no result: DENV2 CPE, PglD inh)
C[C@H](CO)N1C[C@H](C)[C@H](CN(C)Cc2ccncc2)Oc2ccc(NC(=O)C3CC3)cc2C1=O	none (no result: FN deposition inh)
COC(=O)CCc1cccc(CCC(=O)OC)c1	DENV2 CPE 46
CCOP(=O)(c1ccccc1)C(O)c1ccc([N+](=O)[O-])cc1 (stereo not given)	DENV2 CPE 39
CCCCN1C=C(C(C)=O)C(=O)CC1	DENV2 CPE 47
Cc1ccc(OCC(=O)NC2CCSc3ccccc32)cc1 (stereo not given)	DENV2 CPE 26 (no result: PGC1a acetyl inh)
O=S(=O)(/N=C(/c1ccc(Cl)cc1)N1CCOCC1)c1ccc(Cl)cc1	none (no result: DENV2 CPE, Env fusion inh, Ecoli rRNA inh, FN deposition inh)
CC1=C(/C=C/C(C)=N\NC(=O)c2ccncc2)C(C)(C)CCC1	none (no result: PGC1a acetyl inh, PglD inh)
COc1ccc(-c2oc(=O)c3cc(OC)c(OC)cc3c2C#CCCO)cc1	none (no result: FN deposition inh)
CC1(C)CC(=O)C2=C(C1)N=C1c3ccccc3C(=O)C1C2c1ccc(Cl)cc1 (stereo not given)	none (no result: DENV2 CPE, Env fusion inh, Ecoli rRNA inh, FN deposition inh)
CCOC(=O)c1ccc(NC(=O)C2=C(C)Nc3nc(CCCO)nn3C2c2cccc(C)c2)cc1 (stereo not given)	DENV2 CPE 73 (no result: PGC1a acetyl inh)
COCC#Cc1cnc2c(c1)C(=O)N([C@@H](C)CO)C[C@H](C)[C@H](CN(C)C(=O)Cc1ccncc1)O2	none
CC1(C)N=C(N)N=C(N)N1CCCCc1ccccc1	Env fusion inh 75 (no result: PglD inh)
CC(=O)c1ccc(OCc2cc(C(=O)N3CCCCC3c3cccnc3)no2)cc1 (stereo not given)	Ecoli rRNA inh -28 (no result: PGC1a acetyl inh)
Cn1nccc1NC(=O)Nc1ccc(Cl)cc1	Ecoli rRNA inh -35 (no result: PglD inh)
Cc1cccc(OCC(=O)NNC(=O)C2CCCCC2C(=O)O)c1 (stereo not given)	DENV2 CPE 22
CCOc1ccc(OCCn2c(=S)[nH]c3c(N)ncnc32)cc1	Ecoli rRNA inh -31
COc1ccc(CN(C)C[C@H]2Oc3ccc(NC(=O)C4CCCCC4)cc3C(=O)N([C@H](C)CO)C[C@@H]2C)cc1	none (no result: FN deposition inh)
Cn1c(C(=O)Nc2ccc3c(c2)OCCO3)cc2sccc21	Ecoli rRNA inh -32 (no result: Env fusion inh, FN deposition inh)
COc1ccc(S(=O)(=O)N(C)C[C@H]2Oc3ccc(NS(=O)(=O)c4ccc(F)cc4)cc3CC(=O)N([C@@H](C)CO)C[C@H]2C)cc1	none (no result: FN deposition inh, PglD inh)
